Results: ChEMBL document CHEMBL3044755, “5-Methyl-1,2,3-thiadiazoles synthesized via ugi reaction and their fungicidal and antiviral activities” (J Agric Food Chem, 2010)

Experiments:
Fusarium graminearum = test: Fungicidal activity against Fusarium graminearum at 50 ug/ml by growth inhibition method; type: functional; settings: read-out: GI
Method in brief: (§1)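 Mycelial growth inhibition on potato dextrose agar. The panel covered Alternaria solani, Botrytis cinerea, Cercospora arachidicola, C. beticola, Colletotrichum lagenarium, Fusarium oxysporum, Gibberella zeae, Puccinia triticina, Phytophthora infestans, Physalospora piricola, Pellicularia sasakii and Rhizoctonia solani.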

Cercospora beticola = test: Fungicidal activity against Cercospora beticola at 50 ug/ml by growth inhibition method; type: functional; settings: read-out: GI; method in brief: as §1
Fusarium oxysporum = test: Fungicidal activity against Fusarium oxysporum at 50 ug/ml by growth inhibition method; type: functional; settings: read-out: GI; method in brief: as §1
[1] = tested on: Botryosphaeria berengeriana; test: Fungicidal activity against Botryosphaeria berengeriana at 50 ug/ml by growth inhibition method; type: functional; settings: read-out: GI; method in brief: as §1
Tobacco mosaic virus [2] = test: In vitro antiviral activity against Tobacco mosaic virus (TMV) infected tobacco leaves at 500 ug/ml; type: functional
Alternaria solani = test: Fungicidal activity against Alternaria solani at 50 ug/ml by growth inhibition method; type: functional; settings: read-out: GI; method in brief: as §1
Phytophthora infestans = test: Fungicidal activity against Phytophthora infestans at 50 ug/ml by growth inhibition method; type: functional; settings: read-out: GI; method in brief: as §1
Mycosphaerella arachidis = test: Fungicidal activity against Mycosphaerella arachidis at 50 ug/ml by growth inhibition method; type: functional; settings: read-out: GI; method in brief: as §1
Thanatephorus cucumeris = test: Fungicidal activity against Thanatephorus cucumeris at 50 ug/ml by growth inhibition method; type: functional; settings: read-out: GI; method in brief: as §1
Tobacco mosaic virus [3] = test: In vitro antiviral activity against Tobacco mosaic virus (TMV) infected tobacco leaves at 200 ug/ml; type: functional
Colletotrichum lagenaria = test: Fungicidal activity against Colletotrichum lagenaria at 50 ug/ml by growth inhibition method; type: functional; settings: read-out: GI; method in brief: as §1
Botrytis cinerea = test: Fungicidal activity against Botryotinia fuckeliana at 50 ug/ml by growth inhibition method; type: functional; settings: read-out: GI; method in brief: as §1
Tobacco mosaic virus [4] = test: In vivo antiviral activity against Tobacco mosaic virus (TMV) infected tobacco leaves assessed as protective effect at 100 ug/ml treated 12 hr before viral inoculation measured at 2-3 days after viral challenge; type: functional
Method in brief: (§2)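 Six-leaf tobacco; compound solution smeared over whole leaves, dried in greenhouse, then after 12 h TMV (5.88 10-2 μg/mL) rubbed onto upper three leaves, with solvent on lower three leaves as control. Local lesions counted 2-3 days post-inoculation, three repetitions. Inhibition (%) = (CK − A)/CK × 100 from mean lesion numbers.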

Nicotiana tabacum [5] = test: Induction of systemic acquired resistance activity in TMV infected-Nicotiana tabacum (tobacco) leaves at 50 ug/ml; type: functional
Method in brief: (§3)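 Tobacco/TMV system used for systemic acquired resistance induction. Inhibition ratio calculated from mean lesion numbers on inoculated leaves relative to corresponding control. Tiadinil and ribavirin run as controls.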

Tobacco mosaic virus [6] = test: In vivo antiviral activity against Tobacco mosaic virus (TMV) infected tobacco leaves assessed as inactivation effect at 100 ug/ml co-treated with virus for 30 min before inoculation onto leaves measured at 2-3 days after viral challenge; type: functional
Method in brief: (§4)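 TMV (5.88 10-2 μg/mL) mixed with equal volume of compound solution for 30 min, then rubbed onto upper three leaves of six-leaf tobacco; solvent on lower three leaves as control. Lesions counted 2-3 days later, three repetitions. Inhibition (%) = (CK − A)/CK × 100 from mean lesion counts.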

Tobacco mosaic virus [7] = test: In vivo antiviral activity against Tobacco mosaic virus (TMV) infected tobacco leaves assessed as inactivation effect at 500 ug/ml co-treated with virus for 30 min before inoculation onto leaves measured at 2-3 days after viral challenge; type: functional; method in brief: as §4
Nicotiana tabacum [8] = test: Phytotoxicity against Nicotiana tabacum (tobacco) plant; type: organism-based; settings: in vivo
Tobacco mosaic virus [9] = test: In vitro antiviral activity against Tobacco mosaic virus (TMV) infected tobacco leaves at 100 ug/ml; type: functional
Tobacco mosaic virus [10] = test: In vivo antiviral activity against Tobacco mosaic virus (TMV) infected tobacco leaves assessed as protective effect at 500 ug/ml treated 12 hr before viral inoculation measured at 2-3 days after viral challenge; type: functional; method in brief: as §2
Nicotiana tabacum [11] = test: Induction of systemic acquired resistance activity in TMV infected-Nicotiana tabacum (tobacco) leaves at 100 ug/ml; type: functional; method in brief: as §3

SMILES | inhibition of growth at 50 µg/mL (Fusarium graminearum) | inhibition of growth at 50 µg/mL (Cercospora beticola) | inhibition of growth at 50 µg/mL (Fusarium oxysporum) | inhibition of growth at 50 µg/mL [1] | inhibition at 500 µg/mL (Tobacco mosaic virus [2]) | inhibition of growth at 50 µg/mL (Alternaria solani) | inhibition of growth at 50 µg/mL (Phytophthora infestans) | inhibition of growth at 50 µg/mL (Mycosphaerella arachidis) | inhibition of growth at 50 µg/mL (Thanatephorus cucumeris) | inhibition at 200 µg/mL (Tobacco mosaic virus [3]) | inhibition of growth at 50 µg/mL (Colletotrichum lagenaria) | inhibition of growth at 50 µg/mL (Botrytis cinerea) | Activity (Tobacco mosaic virus [4]) | Activity (Nicotiana tabacum [5]) | Activity (Tobacco mosaic virus [6]) | Activity (Tobacco mosaic virus [7]) | Activity (Nicotiana tabacum [8]) | inhibition at 100 µg/mL (Tobacco mosaic virus [9]) | Activity (Tobacco mosaic virus [10]) | Activity (Nicotiana tabacum [11])
Cc1ccc(N(C(=O)c2nnsc2C)C(C(=O)NC(C)C)c2ccc(Cl)cc2)cc1Cl (stereo unspecified) | 4% | 9% | 26% | 47% | 32% | 37% | 19% | 21% | 60% | 25% | 7% | 76% |  |  |  |  |  |  |  | 
Cc1ccc(N(C(=O)c2nnsc2C)C(C(=O)NC(C)C)c2cccc(Cl)c2)cc1Cl (stereo unspecified) | 4% | 9% | 26% | 40% | 9% | 37% | 14% | 8% | 62% | 6% | 14% | 76% |  |  |  |  |  |  |  | 
Cc1ccc(N(C(=O)c2nnsc2C)C(C(=O)NC(C)C)c2ccccc2Cl)cc1Cl (stereo unspecified) | 23% | 25% | 23% | 27% | 8% | 49% | 23% | 21% | 72% | 3% | 13% | 76% |  |  |  |  |  |  |  | 
Cc1ccc(N(C(=O)c2nnsc2C)C(C(=O)NC(C)C)c2ccc(F)cc2)cc1Cl (stereo unspecified) | 27% | 25% | 14% | 36% | 19% | 42% | 5% | 13% | 63% | 14% | 17% | 70% |  |  |  |  |  |  |  | 
Cc1ccc(N(C(=O)c2nnsc2C)C(C(=O)NC(C)C)c2ccc(C(F)(F)F)cc2)cc1Cl (stereo unspecified) | 67% | 17% | 12% | 11% | 34% | 35% | 0% | 25% | 56% | 32% | 7% | 70% |  |  |  |  |  |  |  | 
Cc1ccc(N(C(=O)c2nnsc2C)C(C(=O)NC(C)C)c2cccc(C(F)(F)F)c2)cc1Cl (stereo unspecified) | 50% | 25% | 14% | 44% | 41% | 37% | 0% | 13% | 26% | 17% | 17% | 76% |  |  |  |  |  |  |  | 
NC(=O)c1ncn([C@@H]2O[C@H](CO)[C@@H](O)[C@H]2O)n1 [RIBAVIRIN] |  |  |  |  | 32% |  |  |  |  |  |  |  | 30% | 31% | 46% | 59% | Non-toxic | 20% | 59% | 28%
